Reference: ChEMBL document CHEMBL1154866, “Lanostane triterpenes from the fruiting bodies of Ganoderma lucidum and their inhibitory effects on adipocyte differentiation in 3T3-L1 Cells” (J Nat Prod, 2010)

Key:
3T3-L1 [1] = assay: Cytotoxicity against mouse 3T3L1 cells at 40 ug/ml after 2 days by MTT assay; format: cell-based; conditions: 3t3-l1, 48 h
How it was run: (§1)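 3T3-L1 preadipocytes seeded at 1 × 10^4 cells/well in DMEM + 10% bovine calf serum, 37 °C, 5% CO2. After 24 h, vehicle or sample (10 to 80 µg/mL) added in serum-free DMEM. After a further 24 h, MTT added for 2 h. Formazan dissolved in DMSO, OD read at 570 nm.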

3T3-L1 [2] = assay: Inhibition of adipocytes differentiation in mouse 3T3L1 cells assessed as lipid accumulation at 40 ug/ml after 8 days by Oil red O staining relative to control; format: functional; conditions: 3T3-L1, 192 h
How it was run: (§2)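 Differentiation induced 2 days post-confluence with DEX, 0.5 mM IBMX and insulin in DMEM/10% FBS for 2 days, then DMEM/FBS/insulin refreshed every 2 days. Sample added every 2 days for 8 days (40 µg/mL, or 5–40 µg/mL series). Day 8: PBS wash, 4% formaldehyde fixation, oil red O 30 min, dye eluted with 2-propanol, A510 versus untreated control. Mean ± SD, n=3.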

[3] = target: T1, Glycerol-3-phosphate dehydrogenase [NAD(+)], cytoplasmic (Mus musculus) (UniProt P13707); assay: Inhibition of GPDH in mouse 3T3L1 cells assessed as reduction of NADH oxidation rate at 40 ug/ml; format: cell-based; parameters: scale not given: the % may be the effect or the level left; conditions: 3T3-L1
T1 sequence (whole entry): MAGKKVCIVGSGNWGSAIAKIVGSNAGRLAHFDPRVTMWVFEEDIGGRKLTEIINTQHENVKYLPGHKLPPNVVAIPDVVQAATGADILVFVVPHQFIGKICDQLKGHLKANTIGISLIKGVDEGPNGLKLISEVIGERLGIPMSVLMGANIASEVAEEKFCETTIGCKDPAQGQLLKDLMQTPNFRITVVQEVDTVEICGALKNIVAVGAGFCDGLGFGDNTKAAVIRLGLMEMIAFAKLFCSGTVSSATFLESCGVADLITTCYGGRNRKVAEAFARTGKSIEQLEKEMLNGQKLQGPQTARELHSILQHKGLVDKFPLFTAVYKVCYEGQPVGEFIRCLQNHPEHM
How it was run: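 Preadipocytes kept in DMEM/10% BCS; induced 2 days post-confluence with DEX, 0.5 mM IBMX and insulin in DMEM/10% FBS, then DMEM/FBS/insulin. Treated every 2 days (5–40 µg/mL) to day 8. Cells collected in extraction buffer and spun 12 000 rpm, 5 min, 4 °C. Supernatant A340 decline over 5 min gives NADH oxidation with dihydroxyacetone phosphate, as units per mg protein (Bradford). Mean ± SD, n=3.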

3T3-L1 [4] = assay: Inhibition of adipocytes differentiation in mouse 3T3L1 cells assessed as lipid accumulation at 5 to 40 ug/ml after 8 days by Oil red O staining relative to control; format: functional; how it was run: as §2
3T3-L1 [5] = assay: Inhibition of adipocytes differentiation in mouse 3T3L1 cells assessed as lipid accumulation after 8 days by Oil red O staining relative to control; format: functional, cell-based; how it was run: as §2
3T3-L1 [6] = assay: Cytotoxicity against mouse 3T3L1 cells at 80 ug/ml after 2 days by MTT assay; format: cell-based; conditions: 3t3-l1, 48 h; how it was run: as §1

Row | Activity [3] [%] | SMILES | Activity (3T3-L1 [1]) | inhibition at 40 µg/mL (3T3-L1 [2]) [%] | inhibition (INH) (3T3-L1 [4]) [%] | inhibition (3T3-L1 [5]) | Activity (3T3-L1 [6])
1 | – | C[C@H](CC(=O)C[C@@H](C)[C@H]1C[C@H](O)[C@@]2(C)C3=C(C(=O)C[C@]12C)[C@@]1(C)CCC(=O)C(C)(C)[C@@H]1C[C@@H]3O)C(=O)O [GANODERIC ACID A] | Non-toxic | 22 | – | – | –
2 | – | COC(=O)C(C)CC(=O)C[C@@H](C)[C@H]1CC(=O)[C@@]2(C)C3=C(C(=O)C[C@]12C)[C@@]1(C)CCC(=O)C(C)(C)[C@@H]1C[C@@H]3O (some centres undefined) [METHYL GANODERATE D] | Non-toxic | 22 | – | – | –
3 | > 80 | CCCCOC(=O)CC[C@@H](C)[C@H]1CC(=O)[C@@]2(C)C3=C(C(=O)C[C@]12C)[C@@]1(C)CC[C@H](O)C(C)(C)[C@@H]1C[C@@H]3O [BUTYL LUCIDENATE N] | Non-toxic | 56 | 56 | Dose-dependent effect | –
4 | – | CCCCOC(=O)CC[C@@H](C)[C@H]1CC(=O)[C@@]2(C)C3=C(C(=O)C[C@]12C)[C@@]1(C)CCC(=O)C(C)(C)[C@@H]1C[C@@H]3O [BUTYL LUCIDENATE A] | Non-toxic | 22 | – | – | Toxic
5 | – | COC(=O)CC[C@@H](C)[C@H]1CC(=O)[C@@]2(C)C3=C(C(=O)C[C@]12C)[C@@]1(C)CCC(=O)C(C)(C)[C@@H]1CC3=O [METHYL LUCIDENATE F] | Non-toxic | 22 | – | – | –
6 | – | CC(CC(=O)C[C@@H](C)[C@H]1CC(=O)[C@@]2(C)C3=C(C(=O)C[C@]12C)[C@@]1(C)CC[C@H](O)C(C)(C)[C@@H]1C[C@@H]3O)C(=O)O (some centres undefined) [GANODERIC ACID B] | Non-toxic | 22 | – | – | –
7 | – | COC(=O)CC[C@@H](C)[C@H]1CC(=O)[C@@]2(C)C3=C(C(=O)[C@@H](OC(C)=O)[C@]12C)[C@@]1(C)CC[C@H](O)C(C)(C)[C@@H]1C[C@@H]3O [METHYL LUCIDENATE P] | Non-toxic | 22 | – | – | –
8 | – | CCCCOC(=O)[C@H](C)CC(=O)C[C@@H](C)[C@H]1CC(=O)[C@@]2(C)C3=C(C(=O)C[C@]12C)[C@@]1(C)CC[C@H](O)C(C)(C)[C@@H]1C[C@@H]3O [BUTYL GANODERATE B] | Non-toxic | 22 | – | – | –
9 | – | COC(=O)C(C)CC(=O)C[C@@H](C)[C@H]1CC(=O)[C@@]2(C)C3=C(C(=O)C[C@]12C)[C@@]1(C)CCC(=O)C(C)(C)[C@@H]1CC3=O (some centres undefined) [METHYL GANODERATE E] | Non-toxic | 22 | – | – | –
10 | – | COC(=O)CC[C@@H](C)[C@H]1CC(=O)[C@@]2(C)C3=C(C(=O)C[C@]12C)[C@@]1(C)CCC(=O)C(C)(C)[C@@H]1C[C@@H]3O [METHYL LUCIDENATE A] | Non-toxic | 22 | – | – | Toxic
11 | – | COC(=O)C(C)CC(=O)C[C@@H](C)[C@H]1C[C@H](O)[C@@]2(C)C3=C(C(=O)C[C@]12C)[C@@]1(C)CCC(=O)C(C)(C)[C@@H]1C[C@@H]3O (some centres undefined) [METHYL GANODERATE A] | Non-toxic | 22 | – | – | Toxic
12 | – | COC(=O)C(C)CC(=O)C[C@@H](C)[C@H]1CC(=O)[C@@]2(C)C3=C(C(=O)C[C@]12C)[C@@]1(C)CC[C@H](O)C(C)(C)[C@@H]1C[C@@H]3O (some centres undefined) [METHYL GANODERATE B] | Non-toxic | 22 | – | – | –
13 | – | COC(=O)C(C)CC(=O)C[C@@H](C)[C@H]1CC(=O)[C@@]2(C)C3=C(C(=O)[C@@H](OC(C)=O)[C@]12C)[C@@]1(C)CC[C@H](O)C(C)(C)[C@@H]1CC3=O (some centres undefined) [METHYL GANODERATE H] | Non-toxic | 22 | – | – | –
14 | – | COC(=O)CC[C@@H](C)[C@H]1CC(=O)[C@@]2(C)C3=C(C(=O)[C@@H](OC(C)=O)[C@]12C)[C@@]1(C)CC[C@H](O)C(C)(C)[C@@H]1CC3=O [METHYL LUCIDENATE E2] | Non-toxic | 22 | – | – | –
15 | – | CCCCOC(=O)C(C)CC(=O)C[C@@H](C)[C@H]1C[C@H](O)[C@@]2(C)C3=C(C(=O)C[C@]12C)[C@@]1(C)CCC(=O)C(C)(C)[C@@H]1C[C@@H]3O (some centres undefined) [BUTYL GANODERATE A] | Non-toxic | 22 | – | – | Toxic
16 | – | CC(CC(=O)C[C@@H](C)[C@H]1C[C@H](O)[C@@]2(C)C3=C(C(=O)C[C@]12C)[C@@]1(C)CCC(=O)C(C)(C)[C@@H]1CC3)C(=O)O (some centres undefined) [GANOLUCIDIC ACID A] | Non-toxic | 22 | – | – | Toxic
17 | – | C[C@H](CCC(=O)O)[C@H]1CC(=O)[C@@]2(C)C3=C(C(=O)C[C@]12C)[C@@]1(C)CC[C@H](O)C(C)(C)[C@@H]1C[C@@H]3O [LUCIDENIC ACID N] | Non-toxic | 22 | – | – | –
18 | – | C[C@H](CC(=O)C[C@@H](C)[C@H]1CC(=O)[C@@]2(C)C3=C(C(=O)C[C@]12C)[C@@]1(C)CCC(=O)C(C)(C)[C@@H]1CC3=O)C(=O)O [GANODERIC ACID E] | Non-toxic | 22 | – | – | –
